Results from ChEMBL document CHEMBL5329156, “Discovery and development of novel substituted monohydrazides as potent antifungal agents” (RSC Med Chem, 2023).
In brackets after ≈: the same amount, converted by molar mass. Activity calls are given as the source filed them. No cut-off for these calls is given here.

Tests used:
[1] = tested on: Candida albicans; test: Antifungal activity against Candida albicans ATCC 10231 assessed as fungal growth inhibition by double dilution method; format: functional
How it was run: (§1)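 Broth microdilution after CLSI M27-A3/M38-A2 with minor changes. Single colony grown overnight in YPD at 35 °C, 200 rpm. Compound final range 0.06-31.3 µg/mL; incubated 48 h at 35 °C.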

[2] = tested on: Candida albicans; test: Antifungal activity against Candida albicans ATCC 64124 assessed as fungal growth inhibition by double dilution method; format: functional
How it was run: (§2)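 Broth microdilution after CLSI M27-A3/M38-A2 with minor modifications. A single colony was grown overnight in YPD at 35 °C with shaking at 200 rpm. Cells were mixed 1:1 with compound (final 0.06-31.3 µg/mL, from DMSO stocks) and incubated 48 h at 35 °C.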

[3] = tested on: Candida albicans; test: Antifungal activity against itraconazole/fluconazole susceptible Candida albicans ATCC MYA-2876 assessed as fungal growth inhibition by double dilution method; format: functional; how it was run: as §2
[4] = tested on: Candida albicans; test: Antifungal activity against itraconazole/fluconazole resistant Candida albicans ATCC 90819 assessed as fungal growth inhibition by double dilution method; format: functional; how it was run: as §2
[5] = tested on: Candida albicans; test: Antifungal activity against itraconazole/fluconazole susceptible Candida albicans ATCC MYA-2310 assessed as fungal growth inhibition by double dilution method; format: functional; how it was run: as §2
[6] = tested on: Candida albicans; test: Antifungal activity against itraconazole/fluconazole resistant Candida albicans ATCC MYA-1237 assessed as fungal growth inhibition by double dilution method; format: functional; how it was run: as §2
[7] = tested on: Candida albicans; test: Antifungal activity against itraconazole/fluconazole resistant Candida albicans ATCC MYA-1003 assessed as fungal growth inhibition by double dilution method; format: functional; how it was run: as §2
[8] = tested on: Nakaseomyces glabratus; test: Antifungal activity against Candida glabrata ATCC 2001 assessed as fungal growth inhibition by double dilution method; format: functional; how it was run: as §1
[9] = tested on: Pichia kudriavzevii; test: Antifungal activity against Pichia kudriavzevii ATCC 6258 assessed as fungal growth inhibition by double dilution method; format: functional; how it was run: as §1
[10] = tested on: Nakaseomyces glabratus; test: Antifungal activity against Candida glabrata ATCC 22019 assessed as fungal growth inhibition by double dilution method; format: functional; how it was run: as §1
[11] = tested on: [Candida] auris; test: Antifungal activity against Candida auris AR Bank # 0384 assessed as fungal growth inhibition by double dilution method; format: functional; details: Candidozyma auris; how it was run: as §1
[12] = tested on: [Candida] auris; test: Antifungal activity against Candida auris AR Bank # 0390 assessed as fungal growth inhibition by double dilution method; format: functional; details: Candidozyma auris; how it was run: as §1
[13] = tested on: Cryptococcus neoformans; test: Antifungal activity against Cryptococcus neoformans ATCC MYA-895 assessed as fungal growth inhibition by double dilution method; format: functional; how it was run: as §1
[14] = tested on: Aspergillus terreus; test: Antifungal activity against Aspergillus terreus ATCC MYA-3633 assessed as fungal growth inhibition by double dilution method; format: functional
[15] = tested on: Aspergillus fumigatus; test: Antifungal activity against Aspergillus fumigatus NRRL 163 assessed as fungal growth inhibition by double dilution method; format: functional
[16] = tested on: Aspergillus flavus; test: Antifungal activity against Aspergillus flavus ATCC MYA-3631 assessed as fungal growth inhibition by double dilution method; format: functional
[17] = tested on: Aspergillus nidulans; test: Antifungal activity against Aspergillus nidulans ATCC 38163 assessed as fungal growth inhibition by double dilution method; format: functional
[18] = tested on: Aspergillus fumigatus; test: Antifungal activity against Aspergillus fumigatus NRRL 5109 assessed as fungal growth inhibition by double dilution method; format: functional
[19] = tested on: Aspergillus fumigatus; test: Antifungal activity against Aspergillus fumigatus NRRL 6113 assessed as fungal growth inhibition by double dilution method; format: functional
[20] = tested on: [Candida] auris; test: Antifungal activity against Candida auris AR Bank # 381 assessed as fungal growth inhibition by double dilution method; format: functional; details: Candidozyma auris; how it was run: as §1
[21] = tested on: [Candida] auris; test: Antifungal activity against Candida auris AR Bank # 382 assessed as fungal growth inhibition by double dilution method; format: functional; details: Candidozyma auris; how it was run: as §1
[22] = tested on: [Candida] auris; test: Antifungal activity against Candida auris AR Bank # 383 assessed as fungal growth inhibition by double dilution method; format: functional; details: Candidozyma auris; how it was run: as §1
[23] = tested on: [Candida] auris; test: Antifungal activity against Candida auris AR Bank # 384 assessed as fungal growth inhibition by double dilution method; format: functional; details: Candidozyma auris; how it was run: as §1
[24] = tested on: [Candida] auris; test: Antifungal activity against Candida auris AR Bank # 385 assessed as fungal growth inhibition by double dilution method; format: functional; details: Candidozyma auris; how it was run: as §1
[25] = tested on: [Candida] auris; test: Antifungal activity against Candida auris AR Bank # 386 assessed as fungal growth inhibition by double dilution method; format: functional; details: Candidozyma auris; how it was run: as §1
[26] = tested on: [Candida] auris; test: Antifungal activity against Candida auris AR Bank # 387 assessed as fungal growth inhibition by double dilution method; format: functional; details: Candidozyma auris; how it was run: as §1
[27] = tested on: [Candida] auris; test: Antifungal activity against Candida auris AR Bank # 388 assessed as fungal growth inhibition by double dilution method; format: functional; details: Candidozyma auris; how it was run: as §1
[28] = tested on: [Candida] auris; test: Antifungal activity against Candida auris AR Bank # 389 assessed as fungal growth inhibition by double dilution method; format: functional; details: Candidozyma auris; how it was run: as §1
[29] = tested on: [Candida] auris; test: Antifungal activity against Candida auris AR Bank # 390 assessed as fungal growth inhibition by double dilution method; format: functional; details: Candidozyma auris; how it was run: as §1
[30] = tested on: Candida duobushaemulonii; test: Antifungal activity against Candida duobushaemulonii AR Bank # 391 assessed as fungal growth inhibition by double dilution method; format: functional; details: Candidozyma duobushaemuli; how it was run: as §1
[31] = tested on: Candida duobushaemulonii; test: Antifungal activity against Candida duobushaemulonii AR Bank # 392 assessed as fungal growth inhibition by double dilution method; format: functional; details: Candidozyma duobushaemuli; how it was run: as §1
[32] = tested on: [Candida] haemuloni; test: Antifungal activity against Candida haemulonii AR Bank # 393 assessed as fungal growth inhibition by double dilution method; format: functional; details: Candidozyma haemuli; how it was run: as §1
[33] = tested on: Candida duobushaemulonii; test: Antifungal activity against Candida duobushaemulonii AR Bank # 394 assessed as fungal growth inhibition by double dilution method; format: functional; details: Candidozyma duobushaemuli; how it was run: as §1
[34] = tested on: [Candida] haemuloni; test: Antifungal activity against Candida haemulonii AR Bank # 395 assessed as fungal growth inhibition by double dilution method; format: functional; details: Candidozyma haemuli; how it was run: as §1
[35] = tested on: Kodamaea ohmeri; test: Antifungal activity against Kodamaea ohmeri AR Bank # 396 assessed as fungal growth inhibition by double dilution method; format: functional; how it was run: as §1
[36] = tested on: Pichia kudriavzevii; test: Antifungal activity against Pichia kudriavzevii AR Bank # 397 assessed as fungal growth inhibition by double dilution method; format: functional; how it was run: as §1
[37] = tested on: Clavispora lusitaniae; test: Antifungal activity against Clavispora lusitaniae AR Bank # 398 assessed as fungal growth inhibition by double dilution method; format: functional; how it was run: as §1
[38] = tested on: Saccharomyces cerevisiae; test: Antifungal activity against Saccharomyces cerevisiae AR Bank # 399 assessed as fungal growth inhibition by double dilution method; format: functional; how it was run: as §1
[39] = tested on: Saccharomyces cerevisiae; test: Antifungal activity against Saccharomyces cerevisiae AR Bank # 400 assessed as fungal growth inhibition by double dilution method; format: functional; how it was run: as §1
[40] = tested on: Candida albicans; test: Antibiofilm activity against Candida albicans ATCC 10231 assessed as reduction in biofilm production at 1.96 to 3.9 microg/ml by biofilm formation assay; format: functional, organism-based; details: dose 1.96-3.9 µg/ml

SMILES	MIC [1] [mg/L]	MIC [2] [mg/L]	MIC [3] [mg/L]	MIC [4] [mg/L]	MIC [5] [mg/L]	MIC [6] [mg/L]	MIC [7] [mg/L]	MIC [8] [mg/L]	MIC [9] [mg/L]	MIC [10] [mg/L]	MIC [11] [mg/L]	MIC [12] [mg/L]	MIC [13] [mg/L]	MIC [14] [mg/L]	MIC [15] [mg/L]	MIC [16] [mg/L]	MIC [17] [mg/L]	MIC [18] [mg/L]	MIC [19] [mg/L]	MIC [20] [mg/L]	also measured
COc1ccc(NNC(=O)c2ccccn2)cc1	0.12 (≈ 0.493 µM)	0.98 (≈ 4.03 µM)	1.95 (≈ 8.02 µM)	0.49 (≈ 2.01 µM)	0.98 (≈ 4.03 µM)	0.98 (≈ 4.03 µM)	0.98 (≈ 4.03 µM)	0.98 (≈ 4.03 µM)	0.49 (≈ 2.01 µM)	3.9 (≈ 16 µM)	3.9 (≈ 16 µM)	0.12 (≈ 0.493 µM)	0.49 (≈ 2.01 µM)	31.3 (≈ 129 µM)	> 31.3	> 31.3	0.49 (≈ 2.01 µM)	> 31.3	31.3 (≈ 129 µM)	1.95 (≈ 8.02 µM)	MIC [21]: 1.95 mg/L (≈ 8.02 µM); MIC [22]: 1.95 mg/L (≈ 8.02 µM); MIC [23]: 3.9 mg/L (≈ 16 µM); MIC [24]: 0.98 mg/L (≈ 4.03 µM); MIC [25]: 0.24 mg/L (≈ 0.987 µM); MIC [26]: 0.49 mg/L (≈ 2.01 µM); MIC [27]: 0.49 mg/L (≈ 2.01 µM); MIC [28]: 0.24 mg/L (≈ 0.987 µM); MIC [29]: 0.12 mg/L (≈ 0.493 µM); MIC [30]: 0.98 mg/L (≈ 4.03 µM); MIC [31]: 0.98 mg/L (≈ 4.03 µM); MIC [32]: 0.49 mg/L (≈ 2.01 µM); MIC [33]: 0.98 mg/L (≈ 4.03 µM); MIC [34]: 0.49 mg/L (≈ 2.01 µM); MIC [35]: 0.49 mg/L (≈ 2.01 µM); MIC [36]: 0.49 mg/L (≈ 2.01 µM); MIC [37]: 0.98 mg/L (≈ 4.03 µM); MIC [38]: 1.95 mg/L (≈ 8.02 µM); MIC [39]: 0.98 mg/L (≈ 4.03 µM); Activity [40]: Active
COc1cccc(NNC(=O)c2ccccn2)c1	0.24 (≈ 0.987 µM)	0.98 (≈ 4.03 µM)	0.98 (≈ 4.03 µM)	1.95 (≈ 8.02 µM)	1.95 (≈ 8.02 µM)	1.95 (≈ 8.02 µM)	0.98 (≈ 4.03 µM)	15.6 (≈ 64.1 µM)	0.49 (≈ 2.01 µM)	3.9 (≈ 16 µM)	0.98 (≈ 4.03 µM)	0.98 (≈ 4.03 µM)	0.24 (≈ 0.987 µM)	3.9 (≈ 16 µM)	7.8 (≈ 32.1 µM)	> 31.3	1.95 (≈ 8.02 µM)	3.9 (≈ 16 µM)	> 31.3	3.9 (≈ 16 µM)	MIC [21]: 0.98 mg/L (≈ 4.03 µM); MIC [22]: 0.98 mg/L (≈ 4.03 µM); MIC [23]: 0.98 mg/L (≈ 4.03 µM); MIC [24]: 3.9 mg/L (≈ 16 µM); MIC [25]: 0.49 mg/L (≈ 2.01 µM); MIC [26]: 0.49 mg/L (≈ 2.01 µM); MIC [27]: 3.9 mg/L (≈ 16 µM); MIC [28]: 0.49 mg/L (≈ 2.01 µM); MIC [29]: 0.98 mg/L (≈ 4.03 µM); MIC [30]: 1.95 mg/L (≈ 8.02 µM); MIC [31]: 1.95 mg/L (≈ 8.02 µM); MIC [32]: 0.49 mg/L (≈ 2.01 µM); MIC [33]: 0.98 mg/L (≈ 4.03 µM); MIC [34]: 0.49 mg/L (≈ 2.01 µM); MIC [35]: 0.49 mg/L (≈ 2.01 µM); MIC [36]: 0.49 mg/L (≈ 2.01 µM); MIC [37]: 1.95 mg/L (≈ 8.02 µM); MIC [38]: 7.8 mg/L (≈ 32.1 µM); MIC [39]: 7.8 mg/L (≈ 32.1 µM); Activity [40]: Active
